Screening data (PubChem BioAssay)
Sampled rows, rich in hits. Any-hit rate of the full collection: about 1.7%.
ARNT TACC3 PPI: disruptors of ARNT/TACC3 protein interaction, primary screen, biochemical, AlphaScreen, single concentration; Transforming acidic coiled-coil-containing protein 3 (Homo sapiens), Q9Y6A5; AlphaScreen His-ARNT PAS-B/GST-TACC3 binding, luminescence; TACC3 fragment carries E629A point mutation; inhibition, % at 9.99 µM; 0.66% of 390,000 active; AID 623870, 2012;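 active = mean inhibition of replicates at least 50% and at least half of replicates each reaching 50%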;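 note: 0% = complete ARNT plus TACC3 wells and 100% = ARNT alone without TACC3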
CAL PDZ FP-1: untagged CAL PDZ binding inhibitors, primary screen, biochemical, fluorescence polarization, HTS | inhibition, % at 24.9 µM | 0.92% of 300,000 active | purified CAL PDZ, TMR-peptide fluorescence polarization, 1 h | Golgi-associated PDZ and coiled-coil motif-containing protein (Homo sapiens), Q9HD26;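 active = mean inhibition of at least 30% with at least half of replicates also reaching 30%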;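 note: 0% = DMSO neutral control and 100% = excess unlabeled competitor peptide PRC23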
AI-2 QS modul: Vibrio harveyi AI-2 quorum sensing modulators, primary screen, JMH597 strain, luminescence/OD600 ratio; Vibrio harveyi JMH597 AI-2 luminescence/OD600 ratio, 9 h; active compounds read low; strain lacks LuxN and CqsS sensors; 0 = neutral-control median; activity change, % at 7.5 µM; 0.4% of 300,000 active; AID 2094, 2009; in the data active = activity change below about -75%, passing the limit was not always enough;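 note: luminescence divided by OD600 gain over 9 h not by final OD600 alone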
CAL PDZ FP-2: CAL PDZ peptide-binding inhibitors, primary screen, biochemical, fluorescence polarization, Cer-tagged CAL PDZ, HTS; purified CAL PDZ, TMR-peptide fluorescence polarization, 1 h; inhibition, % at 20 µM; 0.02% of 330,000 active; AID 504414, 2011;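 active = highest replicate inhibition of at least 40%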;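 note: plate controls were DMSO neutral control wells for no effect and unlabeled competitor peptide control wells for full effect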
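System: purified tagged CAL PDZ domain construct (CerCALP). Schedule: 1 h incubation at room temperature before polarization reading. Medium: 25 mM sodium phosphate pH 7.4, 150 mM NaCl, TCEP, IgG, Thesit. Read-out: percent inhibition from loss of millipolarization. Measured by: FP readout, S and P plane fluorescence. Probe or stimulus: fluorescent TMR peptide probe.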
Rce1 inhib: yeast Rce1p protease inhibitors, primary screen, biochemical, fluorescence, cell-free homogeneous. yeast membranes, quenched prenylated peptide cleavage fluorescence. CAAX prenyl protease 2 (Saccharomyces cerevisiae (strain ATCC 204508 / S288c)), Q03530. 0.27% of 290,000 active. calls only. AID 2563, 2010;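 active = fall in fluorescence gain of 50% or more versus controls, with final raw signal at or below 3038400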;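 note: plate controls were neutral control wells for no effect and wells lacking membranes for full effect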
Target sequence (Q03530 whole entry, looked up): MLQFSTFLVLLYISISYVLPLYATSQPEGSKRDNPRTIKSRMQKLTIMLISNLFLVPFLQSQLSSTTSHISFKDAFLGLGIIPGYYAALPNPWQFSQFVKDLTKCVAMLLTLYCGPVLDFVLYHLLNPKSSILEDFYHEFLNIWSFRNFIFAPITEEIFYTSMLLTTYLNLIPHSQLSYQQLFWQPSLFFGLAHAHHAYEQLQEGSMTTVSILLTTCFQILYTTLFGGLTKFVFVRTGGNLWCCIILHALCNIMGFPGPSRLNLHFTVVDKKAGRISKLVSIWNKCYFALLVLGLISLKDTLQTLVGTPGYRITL
An asterisk follows results filed as active.

CCSc1nccc(-c2nn(-c3ccc(C)cc3)ccc2=O)n1 was read as ARNT TACC3 PPI 24, CAL PDZ FP-1 -4 and CAL PDZ FP-2 -3.
For CN(C)CCCNC(=S)Nc1ccc(Oc2ccccc2)cc1 the results were ARNT TACC3 PPI 2, CAL PDZ FP-1 61*, AI-2 QS modul 18, CAL PDZ FP-2 1 and Rce1 inhib inactive.
For CC(C)N(C(=O)CO/N=C/c1cccc([N+](=O)[O-])c1)C(C)C the results were ARNT TACC3 PPI 14, CAL PDZ FP-1 -1, AI-2 QS modul 22, CAL PDZ FP-2 -3 and Rce1 inhib inactive.
CC(C)CC(NC(=O)OCc1ccccc1)C(=O)NC(Cc1ccccc1)C(=O)CCl (centres undefined) was read as ARNT TACC3 PPI -7, CAL PDZ FP-1 -9 and CAL PDZ FP-2 -1.
Oc1cc(Nc2ccccc2)cc2cccnc12 was read as ARNT TACC3 PPI 66*, CAL PDZ FP-1 1 and CAL PDZ FP-2 1.
N#Cc1c(NCc2ccccc2)ccnc1Cl was read as ARNT TACC3 PPI -4, CAL PDZ FP-1 40*, AI-2 QS modul 2, CAL PDZ FP-2 -1 and Rce1 inhib inactive.
For COCCNC(=O)CSc1nc2ccccc2c(=O)n1CCCC(=O)NCc1ccccc1 the results were ARNT TACC3 PPI 9, CAL PDZ FP-1 1, AI-2 QS modul 11, CAL PDZ FP-2 -1 and Rce1 inhib inactive.
Screening O=C(CSc1nnc([C@@H]2CCCN2)o1)c1ccc(Cl)cc1 returned ARNT TACC3 PPI 12, CAL PDZ FP-1 -19, AI-2 QS modul 17, CAL PDZ FP-2 0 and Rce1 inhib inactive.
CC(=O)NC(c1cccc([N+](=O)[O-])c1)c1ccc2cccnc2c1O (centres undefined) was read as ARNT TACC3 PPI 21, CAL PDZ FP-1 -2, AI-2 QS modul inconclusive, CAL PDZ FP-2 0 and Rce1 inhib inactive.
CC(C)c1ccc(NC(=O)COc2ccccn2)cc1 was read as ARNT TACC3 PPI 0, CAL PDZ FP-1 1, AI-2 QS modul -83*, CAL PDZ FP-2 -1 and Rce1 inhib inactive.
`Cc1cccc(C)c1NC(=O)c1ccc([N+](=O)[O-])s1` gave ARNT TACC3 PPI 5, CAL PDZ FP-1 -7, AI-2 QS modul 29, CAL PDZ FP-2 -2 and Rce1 inhib inactive.
`O=C(c1ccc(Cn2cnnn2)cc1)N1CCCC(Nc2ccc(F)cc2)C1` (centres undefined) gave ARNT TACC3 PPI 1, CAL PDZ FP-1 -4, AI-2 QS modul 30, CAL PDZ FP-2 -3 and Rce1 inhib active.
COc1cc(SC)ccc1C(=O)NC1CCCCC1 was read as ARNT TACC3 PPI -2, CAL PDZ FP-1 47*, AI-2 QS modul 3, CAL PDZ FP-2 -1 and Rce1 inhib inactive.
For COc1ccc(Nc2nnc(SCC(=O)N3CC(=O)Nc4ccccc43)s2)cc1 the results were ARNT TACC3 PPI -21, CAL PDZ FP-1 -2, AI-2 QS modul 24, CAL PDZ FP-2 -1 and Rce1 inhib inactive.
Cc1cc(C)nc(Nc2nc(-c3ccccc3)cs2)n1 was read as ARNT TACC3 PPI -1, CAL PDZ FP-1 -4, AI-2 QS modul 11, CAL PDZ FP-2 2 and Rce1 inhib inactive.
`C[C@H](CO)N1C[C@H](C)[C@H](CN(C)CC2CC2)Oc2ccc(NC(=O)Cc3cn(C)c4ccccc34)cc2C1=O` gave ARNT TACC3 PPI 6.
For NC(=O)/C(=C\c1ccncc1)c1cccc2ccccc12 the results were ARNT TACC3 PPI -7, CAL PDZ FP-1 74*, AI-2 QS modul 11, CAL PDZ FP-2 -1 and Rce1 inhib inactive.
`C=CCNc1nc2c3ccccc3n(C(C)=O)c2s1` gave ARNT TACC3 PPI active, CAL PDZ FP-1 11, AI-2 QS modul 21, CAL PDZ FP-2 -2 and Rce1 inhib inactive.
Screening Cc1ccccc1C(=O)N1CCN(c2ncnc3c2cnn3-c2ccccc2)CC1 returned ARNT TACC3 PPI 3, CAL PDZ FP-1 4, AI-2 QS modul 13, CAL PDZ FP-2 -2 and Rce1 inhib inactive.
CCCOc1ccc(CSc2ncn[nH]2)cc1 was read as ARNT TACC3 PPI -3, CAL PDZ FP-1 -1, AI-2 QS modul 19, CAL PDZ FP-2 -2 and Rce1 inhib inactive.
Screening COc1ccc(NC(=O)NCc2ccc(Cl)cc2)cc1 returned ARNT TACC3 PPI -2, CAL PDZ FP-1 5, AI-2 QS modul -16, CAL PDZ FP-2 -2 and Rce1 inhib inactive.
Screening Cc1ccc(/C=C2\CCOC2=O)cc1 returned ARNT TACC3 PPI -12, CAL PDZ FP-1 -2, AI-2 QS modul 15, CAL PDZ FP-2 -1 and Rce1 inhib inactive.
For CCOC(=O)c1sc(NC(=O)Nc2ccc(Cl)cc2)nc1C the results were ARNT TACC3 PPI -3, CAL PDZ FP-1 52*, AI-2 QS modul -8, CAL PDZ FP-2 0 and Rce1 inhib inactive.
`COc1ccc(/C=C/C(=O)NC(=S)NNC(=O)c2cccnc2)cc1` gave CAL PDZ FP-1 0, AI-2 QS modul -2, CAL PDZ FP-2 -2 and Rce1 inhib inactive.
Cc1cc(NC(=O)CSc2nnc(-c3ccc(O)cc3)o2)no1 was read as ARNT TACC3 PPI 47*, CAL PDZ FP-1 0, AI-2 QS modul 52, CAL PDZ FP-2 -3 and Rce1 inhib inactive.
`Nc1c(S(=O)(=O)c2cccs2)c2nc3ccccc3nc2n1/N=C/c1cccc(O)c1` gave ARNT TACC3 PPI 33, CAL PDZ FP-1 49*, AI-2 QS modul 29, CAL PDZ FP-2 -2 and Rce1 inhib inactive.
For COc1ccccc1NC(=O)Cn1cnc2c(cnn2-c2ccccc2)c1=O the results were ARNT TACC3 PPI -7, CAL PDZ FP-1 57*, AI-2 QS modul 14, CAL PDZ FP-2 -1 and Rce1 inhib inactive.
COCCCNC(=O)c1c(N)n(-c2ccc3c(c2)OCO3)c2nc3ccccc3nc12 was read as ARNT TACC3 PPI -24, CAL PDZ FP-1 0, AI-2 QS modul 4, CAL PDZ FP-2 -2 and Rce1 inhib inactive.
`Cc1ccc(OCCn2c3ccccc3n3nc(C)c(=O)nc23)cc1` gave ARNT TACC3 PPI 13, CAL PDZ FP-1 -4, AI-2 QS modul 2, CAL PDZ FP-2 -2 and Rce1 inhib active.
